The species entered for test [1] is Homo sapiens. Briefly: Binding affinity to human telomeric G-quadraflex assessed as thermal stability at 10 uM by FRET assay. The method, boiled down:
(§1)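 Human telomeric (GGGTTA)4 oligonucleotide labelled with fluorescein at the 5'-end and MethylRed quencher at the 3'-end, folded into an intramolecular G-quadruplex in 50 mM potassium phosphate buffer, pH 7.4. Fluorescence melting was run on a Roche Light Cycler (excitation 488 nm, emission 520 nm) without and with ligand. Stabilisation was taken as the increase in melting temperature.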

Test [2] can be described thus: Inhibition of human telomerase in JR8 cells by TRAP assay. The format is cell-based. In short, it runs like this: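 Modified TRAP assay. Telomerase source was supernatant of JR8 cell lysate (13000 rpm, 30 min, 4 °C). The 50 µl reaction held 50 µM dNTPs, 0.2 µg labelled TS, 0.1 µg ACX return primer, 500 ng protein extract, 2 U Taq and a TSNT internal control with NT primer, with or without drug at increasing concentrations. Telomerase was inactivated at 85 °C for 5 min. PCR ran 25 cycles (94/65/72 °C, 30 s each). Products were resolved on a 2% agarose gel and stained with ethidium bromide.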

The species named for test [3] is Homo sapiens. Briefly: Binding affinity to human telomeric G-quadraflex assessed as thermal stability at 1 uM by FRET assay. The method, boiled down: as §1

For `NCCC(=O)Nc1ccc2c(c1)C(=O)c1cc(NC(=O)CCN)ccc1C2=O`, the ΔTm in the test listed under Homo sapiens [1] came to 27.3 °C; in the test listed under Homo sapiens [3] it was 11.3 °C. The compound further gave an EC50 in test [2] of 1.2 µM.

In the case of `O=C(NCCN1CCCC1)c1ccc2c(c1)C(=O)c1ccc(C(=O)NCCN3CCCC3)cc1C2=O`, the values for the ΔTm in the test filed under Homo sapiens [1] and in the test filed under Homo sapiens [3] were 10.8 °C and 1.8 °C, respectively. In test [2], this compound registered an EC50 of 10.4 µM.

Consider `NCCNC(=O)c1ccc2c(c1)C(=O)c1cc(C(=O)NCCN)ccc1C2=O`, for which the ΔTm is 12.9 °C in the test listed under Homo sapiens [1] and 3.3 °C in the test listed under Homo sapiens [3]. Also, the EC50 in test [2] is 14.5 µM.

For `NCCC(=O)Nc1ccc2c(c1)C(=O)c1ccc(NC(=O)CCN)cc1C2=O`, the ΔTm in the test listed under Homo sapiens [1] stood at 18.1 °C; in the test filed under Homo sapiens [3] it was 9.1 °C. This compound returned an EC50 in test [2] of 1.2 µM.

In the case of `NCCNC(=O)c1ccc2c(c1)C(=O)c1ccc(C(=O)NCCN)cc1C2=O`, the ΔTm in the test listed under Homo sapiens [1] was 10 °C; in the test filed under Homo sapiens [3], 2 °C. Further, in test [2], a half-maximal response (EC50) required 5.2 µM.

With `O=C(CCN1CCCC1)Nc1ccc2c(c1)C(=O)c1ccc(NC(=O)CCN3CCCC3)cc1C2=O`, the ΔTm in the test listed under Homo sapiens [1] stood at 19.2 °C; in the test listed under Homo sapiens [3] it was 5.9 °C. Moreover, a half-maximal effect in test [2] (EC50) was put at 2.5 µM.

Source of the values: ChEMBL document CHEMBL1143869, “Amide bond direction modulates G-quadruplex recognition and telomerase inhibition by 2,6 and 2,7 bis-substituted anthracenedione derivatives” (Bioorg Med Chem, 2008).
